Source: article PMC10170627 (RSC Chemical Biology, 2023)
Starred links: 1 amine or outer side, 2 acyl side, 3 side chain; linkers in the order of their positions; H or OH if unused. Positions of bridges follow the written chain, without caps; N, C: chain ends. Non-standard residues stand in square brackets, D forms with d. Residues, ends and D or L forms follow the SMILES beside them. Chains are numbered I, II in the order given. Actinocin(9to1) = Cc1c2oc3c(C)ccc(C(=O)[*:1])c3nc-2c(C(=O)[*:2])c(N)c1=O; NMeV = CN[C@H](C(=O)O)C(C)C; Sar = CNCC(=O)O

Key:
NCI 60-cell line panel = NCI 60-cell line panel COMPARE analysis; type: cell-based; details: five-dose data, Standard Agents GI50 library; 48 h
E. coli BL21(DE3) [1] = assay: Bacteria growth inhibition; type: cell-based, Escherichia coli; details: 0-100 μM, 16 h
In short: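 MIC taken as the lowest test compound concentration at which no bacterial growth was observed.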

E. coli BL21(DE3) [2] = assay: Bacterial cytological profiling; type: cell-based, Escherichia coli
NPM1 = assay: Nucleophosmin; type: cell-based, human; details: A549; 24 h; 5 nM actinomycin D, 5 μM cisplatin, 5 μM compound 1
E. coli DNA gyrase = E. coli DNA gyrase (Escherichia coli, UniProt P0AES4+P0AES6); assay: Inhibition of DNA gyrase activity; type: biochemical; details: positive control
Chain of E. coli DNA gyrase (P0AES4 whole entry, one chain of several): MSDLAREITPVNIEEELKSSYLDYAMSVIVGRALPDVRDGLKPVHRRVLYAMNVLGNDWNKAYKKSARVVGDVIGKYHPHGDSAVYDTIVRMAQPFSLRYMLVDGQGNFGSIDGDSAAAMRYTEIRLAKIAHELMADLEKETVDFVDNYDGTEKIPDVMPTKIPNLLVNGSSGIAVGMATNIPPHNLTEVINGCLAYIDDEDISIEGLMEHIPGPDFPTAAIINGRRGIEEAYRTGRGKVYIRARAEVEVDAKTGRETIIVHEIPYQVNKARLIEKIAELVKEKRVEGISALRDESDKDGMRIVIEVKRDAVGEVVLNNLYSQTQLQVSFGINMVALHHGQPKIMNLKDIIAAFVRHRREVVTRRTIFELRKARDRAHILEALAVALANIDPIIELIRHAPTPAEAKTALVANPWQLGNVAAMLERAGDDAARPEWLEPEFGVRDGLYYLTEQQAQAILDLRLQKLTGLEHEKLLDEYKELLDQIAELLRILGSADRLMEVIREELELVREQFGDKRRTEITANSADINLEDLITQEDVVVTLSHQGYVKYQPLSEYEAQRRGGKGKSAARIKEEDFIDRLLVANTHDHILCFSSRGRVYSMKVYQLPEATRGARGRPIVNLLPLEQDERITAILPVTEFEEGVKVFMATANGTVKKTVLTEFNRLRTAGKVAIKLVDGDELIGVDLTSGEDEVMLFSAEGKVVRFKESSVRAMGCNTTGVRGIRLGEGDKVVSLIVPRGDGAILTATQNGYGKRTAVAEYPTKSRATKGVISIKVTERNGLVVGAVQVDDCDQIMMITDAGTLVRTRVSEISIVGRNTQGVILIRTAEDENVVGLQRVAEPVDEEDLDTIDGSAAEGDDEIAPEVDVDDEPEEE

DU145 spheroids = assay: Cytotoxicity in DU145 spheroids; type: cell-based; details: read-out: IC50 (St. dev.) DU145 spheroids; 72 h; triplicate
[3] = test system: HeLa parental and XPA knockout cells; assay: HeLa parental and XPA knockout cytotoxicity; type: cell-based; details: 72 h
HEL299 = assay: Cell cytotoxicity; type: cell-based; details: read-out: IC50 (St. dev.) HEL299; 72 h; triplicate
In short: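 Healthy lung fibroblasts were treated with each test compound. IC50 is the average of triplicate measurements, reported with standard deviation. Selectivity index is the HEL299 IC50 divided by the A549 IC50.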

HL-60 = details: read-out: IC50 (St. dev.) HL-60; ref prior work (footnote d); cited from earlier work

Compound | COMPARE correlation (Pearson correlation coefficient) to compound 2 (NCI 60-cell line panel) | bacterial growth inhibition (E. coli BL21(DE3) [1]) | also measured
CC[C@]1(O)C[C@@H]2CN(CCc3c([nH]c4ccccc34)[C@@](C(=O)OC)(c3cc4c(cc3OC)N(C)[C@H]3[C@@](O)(C(=O)OC)[C@H](OC(C)=O)[C@]5(CC)C=CCN6CC[C@]43[C@@H]65)C2)C1 [Vinblastine] | 0.64 |  | 
CN(C)[C@@H]1C(O)=C(C(N)=O)C(=O)[C@@]2(O)C(O)=C3C(=O)c4c(O)cccc4[C@@](C)(O)[C@H]3C[C@@H]12 [tetracycline] |  | inhibited bacterial growth | 
CO[C@@H]1[C@H](O)C[C@@H](O[C@@H]2C[C@H](Oc3cc4cc5c(c(O)c4c(O)c3C)C(=O)[C@@H](O[C@H]3C[C@@H](O[C@H]4C[C@@H](O[C@H]6C[C@](C)(O)[C@@H](OC(C)=O)[C@H](C)O6)[C@H](O)[C@@H](C)O4)[C@H](O)[C@@H](C)O3)[C@H]([C@H](OC)C(=O)[C@@H](O)[C@@H](C)O)C5)O[C@H](C)[C@@H]2OC(C)=O)O[C@@H]1C [Chromomycin A3] | 0.85 |  | 
CC(=O)O[C@H]1C(=O)[C@@]2(C)[C@H]([C@H](OC(=O)c3ccccc3)[C@]3(O)C[C@H](OC(=O)[C@H](O)[C@@H](NC(=O)c4ccccc4)c4ccccc4)C(C)=C1C3(C)C)[C@]1(OC(C)=O)CO[C@@H]1C[C@@H]2O [Paclitaxel] | 0.71 | inhibited bacterial growth except for paclitaxel | filamentation (E. coli BL21(DE3) [2]; E. coli): no filament formation
Cc1c2oc3c(C)ccc(C(=O)N[C@@H]4C(=O)N[C@H](C(C)C)C(=O)N5CCC[C@H]5C(=O)N(C)CC(=O)N(C)[C@@H](C(C)C)C(=O)O[C@@H]4C)c3nc-2c(C(=O)N[C@@H]2C(=O)N[C@H](C(C)C)C(=O)N3CCC[C@H]3C(=O)N(C)CC(=O)N(C)[C@@H](C(C)C)C(=O)O[C@@H]2C)c(N)c1=O [Actinomycin D] (I: T[dV]P[Sar][NMeV] / II: T[dV]P[Sar][NMeV]; ester I:1-I:C, II:1-II:C; linker I:N-II:N via Actinocin(9to1)) | 0.69 |  | NPM1 distribution phenotype (NPM1): delocalized NPM1 phenotype
COc1cc([C@@H]2c3cc4c(cc3[C@@H](O[C@@H]3O[C@@H]5CO[C@@H](C)O[C@H]5[C@H](O)[C@H]3O)[C@H]3COC(=O)[C@H]23)OCO4)cc(OC)c1O [Etoposide] | 0.39 |  | 
O=C(O)c1cn(C2CC2)c2cc(N3CCNCC3)c(F)cc2c1=O [Ciprofloxacin] |  |  | concentration at which the supercoiled form was lost (E. coli DNA gyrase): 0.75 µM
CO[C@H]1/C=C/O[C@@]2(C)Oc3c(C)c(O)c4c(O)c(c(/C=N/N5CCN(C)CC5)c(O)c4c3C2=O)NC(=O)/C(C)=C\C=C\[C@H](C)[C@H](O)[C@@H](C)[C@@H](O)[C@@H](C)[C@H](OC(C)=O)[C@@H]1C [rifampicin] |  | inhibited bacterial growth | 
COc1cccc2c1C(=O)c1c(O)c3c(c(O)c1C2=O)C[C@@](O)(C(=O)CO)C[C@@H]3O[C@H]1C[C@H](N)[C@H](O)[C@H](C)O1 [Doxorubicin] | 0.55 |  | 
N.N.O=C([O-])C1(C(=O)[O-])CCC1.[Pt+2] [Carboplatin] | 0.12 |  | 
N.N.[Cl][Pt][Cl] [Cisplatin] | −0.16 | inhibited bacterial growth | NPM1 distribution phenotype (NPM1): Smaller changes in NPM1 distribution; IC50 (DU145 spheroids): 5.28 µM; average filament length (E. coli BL21(DE3) [2]; E. coli treated at the MIC, 24 h): 53 μm; sensitization of XPA knockout versus parental HeLa [3]: 4 fold; IC50 (HEL299): 3.05 µM; IC50 (HL-60): 3.1 µM
